{
  "source": "ChEMBL document CHEMBL2203081",
  "about": "(Bioorg Med Chem Lett, 2012)",
  "key": {"[1]": {"molecular_target": "Inhibitor of nuclear factor kappa-B kinase subunit epsilon (Homo sapiens) (UniProt Q14164)", "sequence (Q14164 whole entry)": "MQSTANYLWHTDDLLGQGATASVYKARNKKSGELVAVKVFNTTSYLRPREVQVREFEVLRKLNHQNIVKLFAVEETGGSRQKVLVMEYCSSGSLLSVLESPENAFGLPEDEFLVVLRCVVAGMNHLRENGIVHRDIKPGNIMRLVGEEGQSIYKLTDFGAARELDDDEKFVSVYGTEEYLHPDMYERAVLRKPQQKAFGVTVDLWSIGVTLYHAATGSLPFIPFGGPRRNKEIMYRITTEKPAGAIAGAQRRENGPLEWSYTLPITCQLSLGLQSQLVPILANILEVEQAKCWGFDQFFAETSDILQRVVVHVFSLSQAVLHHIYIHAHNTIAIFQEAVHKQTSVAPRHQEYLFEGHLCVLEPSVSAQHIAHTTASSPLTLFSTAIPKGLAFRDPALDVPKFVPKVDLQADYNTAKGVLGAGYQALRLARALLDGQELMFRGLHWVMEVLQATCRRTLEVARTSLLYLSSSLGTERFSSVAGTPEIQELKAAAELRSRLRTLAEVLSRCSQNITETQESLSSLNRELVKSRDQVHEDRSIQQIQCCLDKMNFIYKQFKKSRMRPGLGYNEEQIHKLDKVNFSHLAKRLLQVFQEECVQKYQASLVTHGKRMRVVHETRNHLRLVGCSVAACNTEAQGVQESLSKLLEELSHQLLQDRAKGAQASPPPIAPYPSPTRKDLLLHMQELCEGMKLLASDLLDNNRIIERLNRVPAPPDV", "assay": "Inhibition of IKKe assessed as residual activity at 1 uM"}, "[2]": {"molecular_target": "Ribosomal protein S6 kinase alpha-5 (Homo sapiens) (UniProt O75582)", "assay": "Inhibition of RPS6KA5 N-terminal domain 1 assessed as residual activity at 10 uM relative to control"}, "[3]": {"molecular_target": "Serine/threonine-protein kinase 24 (Homo sapiens) (UniProt Q9Y6E0)", "sequence (Q9Y6E0 whole entry, looked up)": "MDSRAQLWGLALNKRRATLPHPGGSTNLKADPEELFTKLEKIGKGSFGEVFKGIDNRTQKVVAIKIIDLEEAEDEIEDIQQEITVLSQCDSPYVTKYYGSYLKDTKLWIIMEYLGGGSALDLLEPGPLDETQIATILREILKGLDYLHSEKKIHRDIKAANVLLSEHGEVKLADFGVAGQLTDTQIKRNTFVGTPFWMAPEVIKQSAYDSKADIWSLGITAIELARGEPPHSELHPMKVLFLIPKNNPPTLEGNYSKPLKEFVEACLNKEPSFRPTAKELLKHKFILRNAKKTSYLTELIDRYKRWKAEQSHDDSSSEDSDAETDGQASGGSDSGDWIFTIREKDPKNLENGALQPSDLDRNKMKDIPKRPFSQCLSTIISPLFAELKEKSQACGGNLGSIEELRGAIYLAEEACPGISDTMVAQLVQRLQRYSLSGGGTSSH", "assay": "Inhibition of MST3 assessed as residual activity at 10 uM relative to control"}, "[4]": {"molecular_target": "ALK tyrosine kinase receptor (Homo sapiens) (UniProt Q9UM73)", "assay": "Inhibition of ALK assessed as residual activity at 10 uM relative to control"}, "[5]": {"molecular_target": "Microtubule-associated serine/threonine-protein kinase 1 (Homo sapiens) (UniProt Q9Y2H9)", "sequence (Q9Y2H9 whole entry, looked up)": "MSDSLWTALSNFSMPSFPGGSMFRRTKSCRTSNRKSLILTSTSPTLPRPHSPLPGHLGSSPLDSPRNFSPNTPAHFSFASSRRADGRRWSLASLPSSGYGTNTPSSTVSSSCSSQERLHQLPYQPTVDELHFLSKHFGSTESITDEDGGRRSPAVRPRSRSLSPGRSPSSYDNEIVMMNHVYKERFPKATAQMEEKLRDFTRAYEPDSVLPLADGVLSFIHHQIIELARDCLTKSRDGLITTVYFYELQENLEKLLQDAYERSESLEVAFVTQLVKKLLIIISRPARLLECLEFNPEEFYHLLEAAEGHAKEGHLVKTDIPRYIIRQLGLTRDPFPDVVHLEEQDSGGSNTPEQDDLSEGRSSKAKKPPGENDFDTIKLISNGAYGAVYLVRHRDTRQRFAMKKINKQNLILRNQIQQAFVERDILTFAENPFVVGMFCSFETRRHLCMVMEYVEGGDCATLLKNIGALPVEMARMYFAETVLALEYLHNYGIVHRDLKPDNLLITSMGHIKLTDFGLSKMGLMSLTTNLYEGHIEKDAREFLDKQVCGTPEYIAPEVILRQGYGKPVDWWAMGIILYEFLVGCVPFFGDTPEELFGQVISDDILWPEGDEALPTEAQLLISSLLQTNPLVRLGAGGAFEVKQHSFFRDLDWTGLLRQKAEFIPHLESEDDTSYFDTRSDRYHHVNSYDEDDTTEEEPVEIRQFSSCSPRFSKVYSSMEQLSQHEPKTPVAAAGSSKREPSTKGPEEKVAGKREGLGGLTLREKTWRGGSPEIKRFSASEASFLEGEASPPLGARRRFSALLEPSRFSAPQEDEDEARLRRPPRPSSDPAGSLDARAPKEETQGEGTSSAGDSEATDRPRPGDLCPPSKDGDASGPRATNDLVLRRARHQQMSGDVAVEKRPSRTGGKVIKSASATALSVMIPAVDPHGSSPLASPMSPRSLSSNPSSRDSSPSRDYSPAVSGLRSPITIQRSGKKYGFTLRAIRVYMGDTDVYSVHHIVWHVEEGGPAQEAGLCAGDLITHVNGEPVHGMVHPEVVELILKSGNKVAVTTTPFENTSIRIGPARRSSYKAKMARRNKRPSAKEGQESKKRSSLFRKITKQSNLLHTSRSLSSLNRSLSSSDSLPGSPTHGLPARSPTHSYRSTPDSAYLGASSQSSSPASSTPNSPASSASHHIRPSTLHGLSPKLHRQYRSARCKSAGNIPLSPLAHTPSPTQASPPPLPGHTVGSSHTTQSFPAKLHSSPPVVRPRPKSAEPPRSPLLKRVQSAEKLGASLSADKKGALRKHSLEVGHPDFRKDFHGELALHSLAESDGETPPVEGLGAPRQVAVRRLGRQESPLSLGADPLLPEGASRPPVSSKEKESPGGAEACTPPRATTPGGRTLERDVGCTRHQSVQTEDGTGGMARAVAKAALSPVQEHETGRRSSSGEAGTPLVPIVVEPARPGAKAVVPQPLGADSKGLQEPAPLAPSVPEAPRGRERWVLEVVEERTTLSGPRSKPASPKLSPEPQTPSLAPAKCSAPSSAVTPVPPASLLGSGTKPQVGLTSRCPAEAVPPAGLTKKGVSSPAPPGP", "assay": "Inhibition of MAST1 assessed as residual activity at 10 uM relative to control"}, "[6]": {"molecular_target": "Serine/threonine-protein kinase N2 (Homo sapiens) (UniProt Q16513)", "assay": "Inhibition of PKN2 assessed as residual activity at 10 uM relative to control"}, "[7]": {"molecular_target": "Testis-specific serine/threonine-protein kinase 1 (Homo sapiens) (UniProt Q9BXA7)", "assay": "Inhibition of TSSK1 assessed as residual activity at 1 uM"}, "[8]": {"molecular_target": "RAC-gamma serine/threonine-protein kinase (Homo sapiens) (UniProt Q9Y243)", "assay": "Inhibition of AKT3 assessed as residual activity at 10 uM relative to control"}, "[9]": {"molecular_target": "MAP kinase-activated protein kinase 2 (Homo sapiens) (UniProt P49137)", "assay": "Inhibition of MAPKAPK2 assessed as residual activity at 10 uM relative to control"}, "[10]": {"molecular_target": "Dual specificity protein kinase CLK1 (Homo sapiens) (UniProt P49759)", "assay": "Inhibition of CLK1 assessed as residual activity at 10 uM relative to control"}, "[11]": {"molecular_target": "Serine/threonine-protein kinase 3 (Homo sapiens) (UniProt Q13188)", "assay": "Inhibition of MST2 assessed as residual activity at 10 uM relative to control"}, "[12]": {"molecular_target": "Insulin receptor (Homo sapiens) (UniProt P06213)", "assay": "Inhibition of INSR assessed as residual activity at 10 uM relative to control"}, "[13]": {"molecular_target": "Casein kinase I isoform gamma-2 (Homo sapiens) (UniProt P78368)", "assay": "Inhibition of CSNK1G2 assessed as residual activity at 10 uM relative to control", "summary_of_the_method": "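Competition kinase-binding assay (KINOMEscan) across a non-redundant panel of 329 kinases beyond the radiometric panel; residual binding expressed relative to control.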"}, "[14]": {"molecular_target": "Tyrosine-protein kinase Fer (Homo sapiens) (UniProt P16591)", "assay": "Inhibition of FER assessed as residual activity at 10 uM relative to control"}, "[15]": {"molecular_target": "Serine/threonine-protein kinase RIO2 (Homo sapiens) (UniProt Q9BVS4)", "sequence (Q9BVS4 whole entry, looked up)": "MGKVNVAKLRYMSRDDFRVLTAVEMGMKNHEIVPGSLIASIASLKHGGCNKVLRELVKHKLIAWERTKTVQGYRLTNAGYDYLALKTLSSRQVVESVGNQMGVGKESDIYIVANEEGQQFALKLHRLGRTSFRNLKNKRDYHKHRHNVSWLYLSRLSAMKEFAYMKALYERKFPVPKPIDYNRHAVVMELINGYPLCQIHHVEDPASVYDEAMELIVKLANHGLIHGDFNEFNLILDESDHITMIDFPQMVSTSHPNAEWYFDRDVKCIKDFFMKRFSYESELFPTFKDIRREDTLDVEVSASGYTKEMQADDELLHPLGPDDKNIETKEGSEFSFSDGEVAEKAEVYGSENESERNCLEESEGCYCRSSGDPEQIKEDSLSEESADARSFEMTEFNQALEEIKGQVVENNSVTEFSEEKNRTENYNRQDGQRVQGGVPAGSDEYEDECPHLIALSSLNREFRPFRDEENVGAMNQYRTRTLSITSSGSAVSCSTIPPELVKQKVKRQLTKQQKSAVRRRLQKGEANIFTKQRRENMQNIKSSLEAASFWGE", "assay": "Inhibition of RIOK2 assessed as residual activity at 10 uM relative to control"}, "[16]": {"tested_on": "Mus musculus", "assay": "Inhibition of LRRK2 in mouse assessed as inhibition of Ser935 autophosphorylation in spleen at 100 mg/kg, ip by immunoblot method", "assay_type": "functional, organism-based", "set-up": "dose 100 mg/kg"}, "[17]": {"molecular_target": "Serine/threonine-protein kinase 33 (Homo sapiens) (UniProt Q9BYT3)", "sequence (Q9BYT3 whole entry, looked up)": "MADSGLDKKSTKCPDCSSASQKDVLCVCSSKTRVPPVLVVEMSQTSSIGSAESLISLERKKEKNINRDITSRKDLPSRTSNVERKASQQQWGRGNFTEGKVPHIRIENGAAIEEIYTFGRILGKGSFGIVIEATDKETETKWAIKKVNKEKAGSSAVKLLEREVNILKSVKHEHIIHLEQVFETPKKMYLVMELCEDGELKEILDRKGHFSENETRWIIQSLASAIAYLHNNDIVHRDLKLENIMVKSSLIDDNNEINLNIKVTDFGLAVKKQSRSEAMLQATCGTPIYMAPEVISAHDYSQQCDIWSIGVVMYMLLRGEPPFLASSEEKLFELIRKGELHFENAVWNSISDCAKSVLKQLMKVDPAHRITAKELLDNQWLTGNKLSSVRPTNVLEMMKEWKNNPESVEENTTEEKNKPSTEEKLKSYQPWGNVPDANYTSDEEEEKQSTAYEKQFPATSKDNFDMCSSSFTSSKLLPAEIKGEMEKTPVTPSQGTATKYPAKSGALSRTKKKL", "assay": "Inhibition of STK33 assessed as residual activity at 1 uM"}, "[18]": {"molecular_target": "NT-3 growth factor receptor (Homo sapiens) (UniProt Q16288)", "assay": "Inhibition of TRKC assessed as residual activity at 10 uM relative to control"}, "[19]": {"molecular_target": "Platelet-derived growth factor receptor beta (Homo sapiens) (UniProt P09619)", "assay": "Inhibition of PDGFRB assessed as residual activity at 10 uM relative to control"}, "[20]": {"molecular_target": "Inhibitor of nuclear factor kappa-B kinase subunit epsilon (Homo sapiens) (UniProt Q14164)", "assay": "Inhibition of IKKe assessed as residual activity at 10 uM"}, "[21]": {"molecular_target": "T1, Ephrin type-B receptor 3 (Homo sapiens) (UniProt P54753)", "T1 sequence (whole entry)": "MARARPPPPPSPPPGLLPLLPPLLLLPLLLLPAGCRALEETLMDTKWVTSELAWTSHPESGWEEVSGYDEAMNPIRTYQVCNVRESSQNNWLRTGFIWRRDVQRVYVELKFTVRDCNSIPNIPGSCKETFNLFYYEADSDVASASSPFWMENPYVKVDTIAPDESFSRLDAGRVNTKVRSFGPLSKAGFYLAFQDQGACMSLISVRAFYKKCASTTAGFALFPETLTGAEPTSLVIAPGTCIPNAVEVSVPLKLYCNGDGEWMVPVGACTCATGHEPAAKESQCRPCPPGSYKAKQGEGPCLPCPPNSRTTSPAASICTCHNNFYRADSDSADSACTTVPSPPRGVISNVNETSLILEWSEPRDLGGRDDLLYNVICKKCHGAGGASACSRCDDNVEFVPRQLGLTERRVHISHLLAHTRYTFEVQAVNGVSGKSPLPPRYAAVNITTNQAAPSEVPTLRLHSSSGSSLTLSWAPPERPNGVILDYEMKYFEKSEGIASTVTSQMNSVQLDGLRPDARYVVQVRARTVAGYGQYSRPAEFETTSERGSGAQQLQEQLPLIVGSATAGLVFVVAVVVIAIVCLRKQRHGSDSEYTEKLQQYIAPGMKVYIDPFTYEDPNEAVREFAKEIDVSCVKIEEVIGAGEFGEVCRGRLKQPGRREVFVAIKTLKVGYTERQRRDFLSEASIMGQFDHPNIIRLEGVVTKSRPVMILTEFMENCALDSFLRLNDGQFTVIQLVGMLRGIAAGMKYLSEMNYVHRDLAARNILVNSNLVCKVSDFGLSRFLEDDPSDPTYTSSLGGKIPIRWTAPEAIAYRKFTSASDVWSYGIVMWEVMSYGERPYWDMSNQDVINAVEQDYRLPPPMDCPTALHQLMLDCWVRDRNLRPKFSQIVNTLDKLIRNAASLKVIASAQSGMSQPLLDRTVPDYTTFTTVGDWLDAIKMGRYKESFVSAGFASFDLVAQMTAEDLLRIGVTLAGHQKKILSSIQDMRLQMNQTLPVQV", "assay": "Inhibition of EPH-B3 assessed as residual activity at 1 uM", "summary_of_the_method": "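Standard radioactivity-based enzymatic kinase assays on a 131-kinase panel run by the Dundee profiling service; residual kinase activity recorded.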"}, "[22]": {"molecular_target": "Serine/threonine-protein kinase NLK (Homo sapiens) (UniProt Q9UBE8)", "assay": "Inhibition of NLK assessed as residual activity at 10 uM relative to control"}, "[23]": {"molecular_target": "Serine/threonine-protein kinase MRCK beta (Homo sapiens) (UniProt Q9Y5S2)", "assay": "Inhibition of MRCKB assessed as residual activity at 10 uM relative to control"}, "[24]": {"molecular_target": "Macrophage-stimulating protein receptor (Homo sapiens) (UniProt Q04912)", "assay": "Inhibition of MST1R assessed as residual activity at 10 uM relative to control"}, "[25]": {"molecular_target": "Dual serine/threonine and tyrosine protein kinase (Homo sapiens) (UniProt Q6XUX3)", "sequence (Q6XUX3 whole entry)": "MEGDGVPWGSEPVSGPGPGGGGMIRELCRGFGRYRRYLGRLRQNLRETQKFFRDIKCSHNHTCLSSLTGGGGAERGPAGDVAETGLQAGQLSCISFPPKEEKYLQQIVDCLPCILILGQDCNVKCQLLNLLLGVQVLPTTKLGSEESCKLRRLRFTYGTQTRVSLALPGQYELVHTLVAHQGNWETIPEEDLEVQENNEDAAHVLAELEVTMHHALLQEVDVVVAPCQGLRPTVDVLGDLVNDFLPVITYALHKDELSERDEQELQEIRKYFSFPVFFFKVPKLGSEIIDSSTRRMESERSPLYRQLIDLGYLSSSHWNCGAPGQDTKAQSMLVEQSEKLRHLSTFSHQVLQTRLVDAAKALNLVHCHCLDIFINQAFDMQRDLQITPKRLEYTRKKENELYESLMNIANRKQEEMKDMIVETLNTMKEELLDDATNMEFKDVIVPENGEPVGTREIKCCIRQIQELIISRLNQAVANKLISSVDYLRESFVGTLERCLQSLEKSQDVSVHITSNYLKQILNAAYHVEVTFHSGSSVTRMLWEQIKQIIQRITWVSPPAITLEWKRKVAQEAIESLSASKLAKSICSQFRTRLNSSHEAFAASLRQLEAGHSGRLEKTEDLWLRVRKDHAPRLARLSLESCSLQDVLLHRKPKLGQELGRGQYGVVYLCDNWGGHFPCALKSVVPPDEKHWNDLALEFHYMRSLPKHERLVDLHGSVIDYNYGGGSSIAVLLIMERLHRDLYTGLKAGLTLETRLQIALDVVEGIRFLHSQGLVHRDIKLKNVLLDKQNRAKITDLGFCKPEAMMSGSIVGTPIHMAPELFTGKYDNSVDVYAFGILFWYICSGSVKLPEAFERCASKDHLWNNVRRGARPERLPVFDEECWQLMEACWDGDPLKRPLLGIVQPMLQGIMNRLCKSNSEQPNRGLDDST", "assay": "Inhibition of RIPK5 assessed as residual activity at 10 uM relative to control"}},
  "note": "Active and inactive are the calls of the source. The calls are words filed in the database; no cut-off is given here.",
  "data": [
    {"smiles": "O=C(Nc1cccnc1)c1cc(-c2ccnc(F)c2)ccc1OCc1ccccc1", "values": [
      {"measurement": "Activity", "setting": "[1]", "value": 106, "unit": "%"},
      {"measurement": "Activity", "setting": "[2]", "value": 77, "unit": "%"},
      {"measurement": "Activity", "setting": "[3]", "value": 63, "unit": "%"},
      {"measurement": "Activity", "setting": "[4]", "value": 7.2, "unit": "%"},
      {"measurement": "Activity", "setting": "[5]", "value": 35, "unit": "%"},
      {"measurement": "Activity", "setting": "[6]", "value": 20, "unit": "%"},
      {"measurement": "Activity", "setting": "[7]", "value": 103, "unit": "%"},
      {"measurement": "Activity", "setting": "[8]", "value": 51, "unit": "%"},
      {"measurement": "Activity", "setting": "[9]", "value": 74, "unit": "%"},
      {"measurement": "Activity", "setting": "[10]", "value": 66, "unit": "%"},
      {"measurement": "Activity", "setting": "[11]", "value": 23, "unit": "%"},
      {"measurement": "Activity", "setting": "[12]", "value": 44, "unit": "%"},
      {"measurement": "Activity", "setting": "[13]", "value": 27, "unit": "%"},
      {"measurement": "Activity", "setting": "[14]", "value": 67, "unit": "%"},
      {"measurement": "Activity", "setting": "[15]", "value": 41, "unit": "%"},
      {"measurement": "inhibition", "setting": "[16]", "value": "Active"},
      {"measurement": "Activity", "setting": "[17]", "value": 64, "unit": "%"},
      {"measurement": "Activity", "setting": "[18]", "value": 62, "unit": "%"},
      {"measurement": "Activity", "setting": "[19]", "value": 52, "unit": "%"},
      {"measurement": "Activity", "setting": "[20]", "value": 102, "unit": "%"},
      {"measurement": "Activity", "setting": "[21]", "value": 121, "unit": "%"},
      {"measurement": "Activity", "setting": "[22]", "value": 65, "unit": "%"},
      {"measurement": "Activity", "setting": "[23]", "value": 59, "unit": "%"},
      {"measurement": "Activity", "setting": "[24]", "value": 17, "unit": "%"},
      {"measurement": "Activity", "setting": "[25]", "value": 69, "unit": "%"}
    ]}
  ]
}
